20 molecules from ChEMBL document CHEMBL4020718, “Trifluoromethyl arylamides with antileukemia effect and intracellular inhibitory activity over serine/arginine-rich protein kinases (SRPKs)” (Eur J Med Chem, 2017) can be followed below.

Molecules are shown by their SMILES. pIC50: −log10 of the molar value. Calls of active or inactive are those of the source. No cut-off for these calls is given here.

The subject of assay [1] is HL-60. Put plainly: Cytotoxicity against human HL60 cells assessed as reduction in cell viability up to 200 uM after 48 hrs by MTT assay. Type of assay: functional, cell-based. Particulars: for pIC50: Homo sapiens, HL-60, 48 h, read-out: IC50; for IC50: hl-60. The essentials:
(§1)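 Cells (7x10^4/well) in RPMI-1640 with 10% FBS, 37 °C, 5% CO2; exposed to compound dilutions 0–200 µM (medium with 10% FBS, 0.4% DMSO) for 48 h. MTT added, 3 h at 37 °C, formazan dissolved in DMSO, absorbance 540 nm. IC50 from concentration–response; means ± standard deviation of three independent experiments.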
In general terms: Tetrazolium assays rely on reduction of a dye to a coloured formazan, in cell work by metabolically active cells.

The subject of assay [2] is Jurkat. Put plainly: Cytotoxicity against human Jurkat cells assessed as reduction in cell viability up to 200 uM after 48 hrs by MTT assay. Type of assay: functional, cell-based. The following applies: for IC50: jurkat; for pIC50: Homo sapiens, Jurkat, 48 h, read-out: IC50. The essentials: as §1
For assay [3], the system named is NALM-6. Put plainly: Cytotoxicity against human NALM6 cells assessed as reduction in cell viability up to 200 uM after 48 hrs by MTT assay. The following applies: for pIC50: Homo sapiens, NALM-6, 48 h, read-out: IC50; for IC50: nalm-6. Format: functional, cell-based. In a few lines: as §1
The species entered for assay [4] is Homo sapiens. Nature of the assay: Inhibition of SRPK in human NALM6 cells assessed as decrease in RON mRNA expression level at 20 uM after 24 hrs by qRT-PCR analysis. Type of assay: cell-based. In a few lines:
(§2)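 Nalm6 given 20 µM for 24 h with 0.4% DMSO control; mRNA isolated with Tri Reagent, quantified spectrophotometrically, integrity checked on 1% agarose, then RT-PCR for target transcripts; one representative of three experiments.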
(In general: Quantitative PCR measures a nucleic acid by following its amplification.)

Assay [5] is filed under the species Homo sapiens. Nature of the assay: Inhibition of SRPK in human NALM6 cell lysates assessed as reduction in phospho-SR epitopes signal at 20 uM after 24 hrs by Western blot analysis. The essentials:
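Nalm6 treated 24 h at 20 µM (DMSO vehicle control), lysed at 2x10^7 cells/mL in PBS with 1% NP40, 1 mM EDTA, 150 mM NaCl, 10 mM Tris pH 7.4 plus protease/phosphatase inhibitors; on ice 10 min, sonicated, spun 15000 xg; SDS-PAGE, PVDF, milk block overnight, primary and secondary antibody 2 h each; representative of three.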

The species named for assay [6] is Homo sapiens. Nature of the assay: Inhibition of SRPK in human NALM6 cells assessed as decrease in MAP2K2 mRNA expression level at 20 uM after 24 hrs by qRT-PCR analysis. Format: cell-based. The essentials:
as §2

Assay [7] is filed under the species Homo sapiens. Nature of the assay: Inhibition of SRPK in human NALM6 cells assessed as decrease in MAP2K1 mRNA expression level at 20 uM after 24 hrs by qRT-PCR analysis. Type of assay: cell-based. The essentials: as §2
The species named for assay [8] is Homo sapiens. Nature of the assay: Inhibition of SRPK in human NALM6 cells assessed as decrease in VEGF mRNA expression level at 20 uM after 24 hrs by qRT-PCR analysis. Type of assay: cell-based. The essentials:
as §2

For orientation: pIC50 means −log10 of the IC50, conventionally taken in molar units. Consider `O=C(Nc1cc(C(F)(F)F)ccc1NC1CCCCC1)c1cccnc1`, for which the figures for the pIC50 in assay [1] and in assay [3] were 4.32 and 4.28, respectively. In addition, the IC50 result in assay [2] is “Not Active”.
As to `CCN(CC)c1ccc(C(F)(F)F)cc1NC(=O)c1cccnc1`, the negative logarithm of the IC50 (pIC50) in assay [1] was 4.15; in assay [3] it was 4.20. The IC50 entry in assay [2] was “Not Active”.
For `O=C(Nc1cc(C(F)(F)F)ccc1N1CCOCC1)c1ccncc1`, the IC50 entry in assay [1], in assay [2] and in assay [3] was “Not Active” throughout.
For `CCN(CC)c1ccc(C(F)(F)F)cc1NC(=O)c1ccncc1`, the pIC50 was 4.05 in assay [1] and 4.20 in assay [3]. Also, the IC50 result in assay [2] is “Not Active”.
For `CCN(CC)c1ccc(C(F)(F)F)cc1NC(=O)c1ccccc1`, the IC50 entry in assay [1], in assay [2] and in assay [3] was “Not Active” throughout.
On to `O=C(Nc1cc(C(F)(F)F)ccc1N1CCCC1)c1cccnc1Cl`, for which the IC50 result in assay [1], in assay [2] and in assay [3] was “Not Active” in each case.
For `O=C(Nc1cc(C(F)(F)F)ccc1N1CCCCC1)c1ccccc1`, the IC50 result in assay [1], in assay [2] and in assay [3] was “Not Active” in each case.
As for `O=C(Nc1cc(C(F)(F)F)ccc1N1CCCCC1)c1cccnc1Cl`, the IC50 result in assay [1], in assay [2] and in assay [3] was “Not Active” in each case.
With `O=C(Nc1cc(C(F)(F)F)ccc1N1CCCC1)c1cccnc1`, the IC50 result in assay [1], in assay [2] and in assay [3] was “Not Active” each time.
Turning to `O=C(Nc1cc(C(F)(F)F)ccc1N1CCOCC1)c1cccnc1`, the IC50 entry in assay [1], in assay [2] and in assay [3] was “Not Active” each time.
For `O=C(Nc1cc(C(F)(F)F)ccc1N1CCOCC1)c1cccnc1Cl`, the IC50 result in assay [1], in assay [2] and in assay [3] was “Not Active” throughout.
`O=C(Nc1cc(C(F)(F)F)ccc1N1CCCC1)c1ccccc1`: the IC50 result in assay [1], in assay [2] and in assay [3] was “Not Active” each time.
Regarding `O=C(Nc1cc(C(F)(F)F)ccc1NC1CCCCC1)c1ccccc1`, the pIC50 in assay [1] is 4.46. Besides, the IC50 result in assay [2] and in assay [3] was “Not Active” throughout.
On to `O=C(Nc1cc(C(F)(F)F)ccc1N1CCCCC1)c1cccnc1`, for which the IC50 result in assay [1], in assay [2] and in assay [3] was “Not Active” in each case.
With `O=C(Nc1cc(C(F)(F)F)ccc1N1CCCCC1)c1ccncc1`, the inhibition result in assay [4], in assay [6], in assay [7] and in assay [8] was “inactive” throughout. For the same molecule, the inhibition entry in assay [5] was “Active”. Also, the pIC50 in assay [1] was 4.42; in assay [2] it was 4.12; in assay [3], 4.15.
In the case of `O=C(Nc1cc(C(F)(F)F)ccc1N1CCCC1)c1ccncc1`, the IC50 entry in assay [1], in assay [2] and in assay [3] was “Not Active” throughout.
Take `O=C(Nc1cc(C(F)(F)F)ccc1N1CCOCC1)c1ccccc1`: the IC50 result in assay [1], in assay [2] and in assay [3] was “Not Active” in each case.
Consider `O=C(Nc1cc(C(F)(F)F)ccc1Nc1ccc(Br)cc1)c1ccncc1`, for which the IC50 entry in assay [1] and in assay [2] was “Not Active” throughout. For the same molecule, the pIC50 in assay [3] is 4.28.
In the case of `O=C(Nc1cc(C(F)(F)F)ccc1NC1CCCCC1)c1ccncc1`, the negative-log IC50 (pIC50) in assay [1] was 4.23; in assay [2] it was 4.09; in assay [3] it was 4.23.
For the molecule `CCN(CC)c1ccc(C(F)(F)F)cc1NC(=O)c1cccnc1Cl`, the pIC50 in assay [1] was 4.08; in assay [2], 4.05. Moreover, the IC50 result in assay [3] is “Not Active”.
